Experimental data as given in ChEMBL document CHEMBL1124174, “Substituted benzamides. 1. Potential nondopaminergic antagonists of chemotherapy-induced nausea and emesis” (J Med Chem, 1988).
“And” between values parts separate entries of the source, which are not always exact repeats. Equal values may be shown once.

Legend:
[1] = biological target: D(2) dopamine receptor (Rattus norvegicus) (UniProt P61169); assay: In vivo antagonism activity against D2 receptor was measured as stereotypy in rat when administered subcutaneously; assay type: functional, organism-based
How it was run: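 Male Long Evans rats (275 g) were dosed sc in dilute aqueous HCl (pH 4.5-5.5) 30 min before apomorphine (1 mg/kg sc).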

D(2) dopamine receptor = D(2) dopamine receptor (Rattus norvegicus, UniProt P61169); assay: In vitro antagonistic activity against Dopamine receptor D2 was evaluated for the inhibition of [3H]spiperone binding
How it was run: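 Rat striatal membranes were prepared by differential centrifugation in 50 mM Tris pH 7.4 at 4 °C. Membrane protein (10 mg) was incubated 15 min at 37 °C with 0.1 nM [3H]spiperone and varying competitor concentrations. Buffer: 50 mM Tris HCl pH 7.5, 0.1% ascorbic acid, pargyline, 120 mM NaCl, 5 mM KCl, 2 mM CaCl2, 1 mM MgCl2. (+)-Butaclamol defined nonspecific binding. Bound ligand was collected by filtration and scintillation counted. IC50 by log-logit regression.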

Mustela putorius furo [2] = assay: In vivo antagonism of cisplatin-induced emesis in ferret measured as emetic episodes, twice the dose of 1 mg/kg and in 3 ferrets; assay type: functional
How it was run: (§1)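 Nonfasted castrated male Fitch ferrets (1–1.5 kg) had jugular catheters implanted ≥48 h earlier under anesthesia. Compounds or saline were given iv twice, 5 min before and 90 min after cisplatin (12 mg/kg iv; 12 mg/mL in warm 0.9% saline). Emesis was observed up to 4 h; events within 1 min counted as one episode. Results were given as mean emetic episodes and % protection versus a pooled historical/concurrent control. t test versus saline.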

[3] = biological target: D(2) dopamine receptor (Canis lupus familiaris) (UniProt Q9GJU1); assay: In vivo antagonism activity against dopamine D2 receptor was measured as emesis in dog when administered subcutaneously; assay type: functional, organism-based
[4] = biological target: D(2) dopamine receptor (Rattus norvegicus) (UniProt P61169); assay: In vivo antagonistic activity against dopamine D2 receptor was measured as catalepsy in rat when administered subcutaneously; assay type: functional, organism-based
How it was run: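 Male Long Evans rats (275 g) received graded sc doses in dilute aqueous HCl (pH 4.5-5.5). They were observed 180 min for catalepsy, scored when the animal stayed stationary ≥15 s on a four-cork template.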

Canis familiaris [5] = assay: In vivo antagonism of cisplatin-induced emesis in dog measured as percentage protection for twice the dose of 0.3 mg/kg in 2 dogs; assay type: functional, Canis lupus familiaris
How it was run: (§2)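 Nonfasted mature male or female beagles were dosed sc twice, 30 min before and 120 min after cisplatin (3 mg/kg iv; 3 mg/mL in warm 0.9% saline, used immediately). Emesis was observed up to 5 h; events within 2 min counted as one episode. Results were given as mean emetic episodes and % protection versus a dynamic control (historical and concurrent saline means pooled). t test versus saline.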

Mustela putorius furo [6] = assay: In vivo antagonism of cisplatin-induced emesis in ferret measured as percentage protection for twice the dose of 1 mg/kg and in 3 ferrets; assay type: functional; how it was run: as §1
Canis familiaris [7] = assay: In vivo antagonism of cisplatin-induced emesis in dog measured as emetic episodes, twice the dose of 0.3 mg/kg in 2 dogs; assay type: functional, Canis lupus familiaris; how it was run: as §2
Mustela putorius furo [8] = assay: In vivo antagonism of cisplatin-induced emesis in ferret measured as percentage protection for twice the dose of 3 mg/kg and in 3 ferrets; assay type: functional; how it was run: as §1
Mustela putorius furo [9] = assay: In vivo antagonism of cisplatin-induced emesis in ferret measured as percentage protection for twice the dose of 0.3 mg/kg and in 3 ferrets; assay type: functional; how it was run: as §1
Canis familiaris [10] = assay: In vivo antagonism of cisplatin-induced emesis in dog measured as percentage protection for twice the dose of 1 mg/kg in 2 dogs; assay type: functional, Canis lupus familiaris; how it was run: as §2
Mustela putorius furo [11] = assay: In vivo antagonism of cisplatin-induced emesis in ferret measured as emetic episodes, twice the dose of 3 mg/kg and in 3 ferrets; assay type: functional; how it was run: as §1
Canis familiaris [12] = assay: In vivo antagonism of cisplatin-induced emesis in dog measured as emetic episodes, twice the dose of 1 mg/kg in 2 dogs; assay type: functional, Canis lupus familiaris; how it was run: as §2
Mustela putorius furo [13] = assay: In vivo antagonism of cisplatin-induced emesis in ferret measured as emetic episodes, twice the dose of 0.3 mg/kg and in 3 ferrets; assay type: functional; how it was run: as §1
Canis familiaris [14] = assay: In vivo antagonism of cisplatin-induced emesis in dog measured as percentage protection for twice the dose of 6 mg/kg in 2 dogs; assay type: functional, Canis lupus familiaris; how it was run: as §2
Canis familiaris [15] = assay: In vivo antagonism of cisplatin-induced emesis in dog measured as emetic episodes, twice the dose of 6 mg/kg in 2 dogs; assay type: functional, Canis lupus familiaris; how it was run: as §2

Chain of D(2) dopamine receptor (Canis lupus familiaris) (Q9GJU1 whole entry): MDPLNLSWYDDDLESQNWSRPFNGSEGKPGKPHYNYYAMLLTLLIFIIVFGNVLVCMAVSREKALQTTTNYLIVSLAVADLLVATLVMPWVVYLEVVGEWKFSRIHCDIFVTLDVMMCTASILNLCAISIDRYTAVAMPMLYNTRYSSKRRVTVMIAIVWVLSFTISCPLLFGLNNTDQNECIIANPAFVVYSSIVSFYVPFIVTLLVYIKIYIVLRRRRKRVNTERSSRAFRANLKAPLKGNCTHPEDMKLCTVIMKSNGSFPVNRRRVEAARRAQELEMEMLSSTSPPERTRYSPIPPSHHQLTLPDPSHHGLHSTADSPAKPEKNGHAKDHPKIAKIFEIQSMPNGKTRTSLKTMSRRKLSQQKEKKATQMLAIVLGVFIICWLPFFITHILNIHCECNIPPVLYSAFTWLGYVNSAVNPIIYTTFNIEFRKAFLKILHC
Chain of D(2) dopamine receptor (P61169 whole entry): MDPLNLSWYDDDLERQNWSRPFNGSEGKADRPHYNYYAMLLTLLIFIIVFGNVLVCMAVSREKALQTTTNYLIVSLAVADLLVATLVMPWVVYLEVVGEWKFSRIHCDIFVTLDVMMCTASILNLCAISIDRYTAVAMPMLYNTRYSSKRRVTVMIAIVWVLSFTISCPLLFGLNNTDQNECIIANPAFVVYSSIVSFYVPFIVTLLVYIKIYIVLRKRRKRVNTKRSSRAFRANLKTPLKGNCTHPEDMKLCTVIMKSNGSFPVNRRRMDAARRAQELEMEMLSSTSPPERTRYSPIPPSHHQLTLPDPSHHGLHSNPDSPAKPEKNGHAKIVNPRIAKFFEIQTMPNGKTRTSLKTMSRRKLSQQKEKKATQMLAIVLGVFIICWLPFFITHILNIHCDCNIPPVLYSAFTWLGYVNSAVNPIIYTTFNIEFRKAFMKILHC
Chain of D(2) dopamine receptor (Rattus norvegicus) (P61169 whole entry): as above

Row | SMILES | ED50 [1] [mg/kg] | IC50 (D(2) dopamine receptor) [nM] | Emetic episodes (Mustela putorius furo [2]) | ED50 [3] [mg/kg] | ED50 [4] [mg/kg] | Protection (Canis familiaris [5]) [%] | Protection (Mustela putorius furo [6]) [%] | Emetic episodes (Canis familiaris [7]) | Protection (Canis familiaris [10]) [%] | Emetic episodes (Canis familiaris [12]) | Protection (Mustela putorius furo [8]) [%] | Emetic episodes (Mustela putorius furo [11]) | further results
1 | CCN(CC)CCNC(=O)c1cc(Cl)c(N)cc1OCC(C)O (centres undefined) | > 40 | > 1000 | 4.5 | > 3 | > 40 | 68 | 36 | 3 | 100 | 0 | 86 | 1 | –
2 | CCN(CC)CCNC(=O)c1cc(Cl)c(N)cc1OC1CCCC[C@@H]1OC (some centres undefined) | > 40 | > 1000 | 2.3 | > 3 | > 40 | – | 69 | – | 15 | 10 | 91 | 0.7 | Protection (Mustela putorius furo [9]): 42%; Emetic episodes (Mustela putorius furo [13]): 4.3
3 | CCN(CC)CCNC(=O)c1cc(Cl)c(N)cc1OC1CCCC[C@H]1O (some centres undefined) | > 40 | > 1000 | – | – | > 40 | 64 | – | 4.5 | 100 | 0 | 64 | 2.7 | –
4 | CCN(CC)CCNC(=O)c1cc(Cl)c(N)cc1OC/C(C)=N/OC | > 40 | > 1000 | – | – | > 40 | – | – | – | – | – | 90 | 0.7 | Protection (Canis familiaris [14]): 71%; Emetic episodes (Canis familiaris [15]): 3.5
5 | CCCC(=O)COc1cc(N)c(Cl)cc1C(=O)NCCN(CC)CC | > 40 | > 1000 | 0.7 | > 3 | > 40 | 84 | 90 | 2 | – | – | – | – | –
6 | CCC(=O)COc1cc(N)c(Cl)cc1C(=O)NCCN(CC)CC | > 40 | > 1000 | – | > 3 | > 40 | – | – | 3 | 100 | 0 | 90 | 0.7 | Protection (Mustela putorius furo [9]): 0%; Emetic episodes (Mustela putorius furo [13]): 7.3
7 | CCN(CC)CCN1C(=O)c2cc(Cl)c(N)cc2OC(C)=C1C | > 40 | > 1000 | – | > 3 | > 40 | 37 | – | 7.5 | – | – | – | – | Protection (Mustela putorius furo [9]; 0.3 mg/kg): 95% and 67%

The next lines start with results.

Row | ED50 [1] [mg/kg] | IC50 (D(2) dopamine receptor) [nM] | SMILES | Emetic episodes (Mustela putorius furo [2]) | ED50 [3] [mg/kg] | ED50 [4] [mg/kg] | Protection (Canis familiaris [5]) [%] | Protection (Mustela putorius furo [6]) [%] | Emetic episodes (Canis familiaris [7]) | Protection (Canis familiaris [10]) [%] | Emetic episodes (Canis familiaris [12]) | Protection (Mustela putorius furo [8]) [%] | Emetic episodes (Mustela putorius furo [11]) | further results
8 | > 40 | > 1000 | CCN(CC)CCNC(=O)c1cc(Cl)c(N)cc1OCCC(C)O (centres undefined) | 2 | > 3 | > 40 | 32 | 73 | 8 | – | – | – | – | –
9 | > 40 | > 1000 | CCC(=O)C(C)Oc1cc(N)c(Cl)cc1C(=O)NCCN(CC)CC (centres undefined) | 1.3 | > 3 | > 40 | 84 | 82 | 2 | – | – | – | – | –
10 | – | > 1000 | CCN(CC)CCNC(=O)c1cc(Cl)c(N)cc1OC(C)C(C)O (stereo in doubt; 8h) | – | – | – | – | – | – | 75 | 3 | – | – | Protection (Mustela putorius furo [8]; 3 mg/kg): 95%; Protection (Mustela putorius furo [9]; 0.3 mg/kg): 37%; Emetic episodes (Mustela putorius furo [2]; 1 mg/kg): 2.3; Protection (Canis familiaris [5]; 0.3 mg/kg): 60%; Emetic episodes (Mustela putorius furo [11]; 3 mg/kg): 0.3; Protection (Mustela putorius furo [6]; 1 mg/kg): 68%; Emetic episodes (Canis familiaris [7]; 0.3 mg/kg): 4.5; Emetic episodes (Mustela putorius furo [13]; 0.3 mg/kg): 4.7
11 | > 40 | > 1000 | CCC(Oc1cc(N)c(Cl)cc1C(=O)NCCN(CC)CC)C(C)=O (centres undefined) | 2.3 | > 3 | > 40 | – | 68 | 3 | 96 | 0.5 | – | – | –
12 | > 40 | > 1000 | CCN(CC)CCNC(=O)c1cc(Cl)c(N)cc1OCC(=O)C(C)C | 4 | > 3 | > 40 | 44 | 44 | 3 | – | – | – | – | –
13 | > 40 | > 1000 | CCN(CC)CCNC(=O)c1cc(Cl)c(N)cc1OC1CCCCC1=O (centres undefined) | – | > 3 | > 40 | 88 | – | 1.5 | 100 | 0 | 100 | 0 | Protection (Mustela putorius furo [9]): 62%; Emetic episodes (Mustela putorius furo [13]): 2.7
14 | > 40 | > 1000 | CCN(CC)CCNC(=O)c1cc(Cl)c(N)cc1OC1CCCC[C@H]1OC (some centres undefined) | 1.7 | > 3 | > 40 | 70 | 49 | 3.5 | 100 | 0 | 82 | 1.3 | Protection (Mustela putorius furo [9]): 77%; Emetic episodes (Mustela putorius furo [13]): 3.7
15 | > 40 | > 1000 | CCN(CC)CC/N=C(\NOC)c1cc(Cl)c(N)cc1OC | – | > 1 | > 40 | – | – | – | – | – | 0 | 8.3 | Protection (Canis familiaris [14]): 34%; Emetic episodes (Canis familiaris [15]): 8.5
16 | – | > 1000 | CCN(CC)CCNC(=O)c1cc(Cl)c(N)cc1OC(C)C(C)O (stereo in doubt; 8g,h) | – | – | – | – | – | – | – | – | – | – | Protection (Mustela putorius furo [8]; 3 mg/kg): 80%; Emetic episodes (Mustela putorius furo [2]; 1 mg/kg): 1.7; Protection (Canis familiaris [5]; 0.3 mg/kg): 96%; Emetic episodes (Mustela putorius furo [11]; 3 mg/kg): 1.3; Protection (Mustela putorius furo [6]; 1 mg/kg): 75%; Emetic episodes (Canis familiaris [7]; 0.3 mg/kg): 0.5
17 | – | > 1000 | CCN(CC)CCNC(=O)c1cc(Cl)c(N)cc1OC[C@@H](C)O (stereo in doubt; 8f) | – | – | – | – | – | – | – | – | – | – | Protection (Mustela putorius furo [9]): 0%; Emetic episodes (Mustela putorius furo [2]; 1 mg/kg): 5.7; Protection (Canis familiaris [10]; 1 mg/kg): 100%; Emetic episodes (Canis familiaris [12]; 1 mg/kg): 0; Protection (Mustela putorius furo [6]; 1 mg/kg): 22%; Emetic episodes (Canis familiaris [7]; 0.3 mg/kg): 2; Emetic episodes (Mustela putorius furo [13]): 8
